{"data": "Experimental data of several laboratories", "target": "MAP kinase-activated protein kinase 2 (MAPKAPK2, Homo sapiens, UniProt P49137)", "note": "Lines come from different studies, so protocols differ."}
{"SMILES": "c1cnn2ncc(-c3ccnc(N4CCC45COC5)n3)c2c1", "assay": "binding", "setting": "1 µM", "remaining binding": "100%"}
{"SMILES": "N#Cc1ccccc1CSc1nnc2c(n1)[nH]c1ccccc12", "assay": "binding, competition with immobilised ligand", "setting": "10 µM", "remaining binding": "82%"}
{"SMILES": "CCN1CCN(Cc2ccc(C(=O)Nc3ccc(C)c(Oc4ccc5c(c4)CC(=O)N5)c3)cc2C(F)(F)F)CC1", "assay": "binding, competition with immobilised ligand", "setting": "1 µM", "remaining binding": "100%"}
{"SMILES": "COc1cc(-c2cn(C3CCc4ccccc4N(CC(F)(F)F)C3=O)nn2)ccc1-n1ccc(C)n1 (centres unmarked)", "assay": "cell-free assay, competition with immobilised ligand", "setting": "1 µM", "remaining binding": "90%"}
{"SMILES": "Cc1cnc(Nc2ccc(C(=O)N3CCC(N4CCCC4)CC3)cc2)nc1-c1cc2ccccc2s1", "assay": "binding, competition with immobilised ligand", "setting": "1 µM", "remaining binding": "100%"}
{"SMILES": "COc1ccc2c(O[C@@H]3C[C@H]4C(=O)N[C@]5(C(=O)O)CC5/C=C\\CCCCC[C@H](NC(=O)OC5CCCC5)C(=O)N4C3)cc(-c3csc(NC(=O)C(C)C)n3)nc2c1C (some centres unmarked)", "assay": "cell-free assay, competition with immobilised ligand", "setting": "1 µM", "remaining binding": "60%"}
{"SMILES": "CN(C)c1nccc(-c2cnn3ncccc23)n1", "assay": "binding", "setting": "1 µM", "remaining binding": "100%"}
{"SMILES": "CNCc1ccccc1-c1csc([C@@H](C)Nc2nc(C)nc3cc(OC)c(OC)cc23)c1", "assay": "cell-free assay, competition with immobilised ligand", "setting": "1 µM", "remaining binding": "83%"}
{"SMILES": "Nc1ncc2c(n1)-c1c([nH]c3ccc(C#CC4CC4)cc13)CCCC2", "assay": "binding, competition with immobilised ligand", "setting": "1 µM", "remaining binding": "86%"}
{"SMILES": "C[C@@H]1CN(c2ccc3ncc(-c4ccc5[nH]nc(C6CC6)c5c4)n3n2)C[C@H](C)O1", "assay": "binding, competition with immobilised ligand", "setting": "50 nM", "remaining binding": "62%"}
{"SMILES": "COc1cnc(Nc2cccc(S(N)(=O)=O)c2)nc1N1CCN(c2ccccc2)CC1", "assay": "binding, competition with immobilised ligand", "setting": "1 µM", "remaining binding": "100%"}
{"SMILES": "CN(C)c1nccc(-c2cnc3ncccn23)n1", "assay": "binding", "setting": "1 µM", "remaining binding": "84%"}
{"SMILES": "NS(=O)(=O)c1cc(NC(=O)Cc2ccccc2)ccc1Oc1cccc(Cl)c1", "assay": "cell-free assay, competition with immobilised ligand", "setting": "1 µM", "remaining binding": "100%"}
{"SMILES": "COc1cnc(Nc2cccc(S(N)(=O)=O)c2)nc1N1CCN(c2ccccc2)C(=O)C1", "assay": "binding, competition with immobilised ligand", "setting": "1 µM", "remaining binding": "100%"}
{"SMILES": "CCCOc1ccc([C@H]2[C@H](C(=O)O)[C@@H](c3ccc4c(c3)OCO4)CN2CC(=O)Nc2c(CC)cccc2CC)cc1", "assay": "cell-free assay, competition with immobilised ligand", "setting": "1 µM", "remaining binding": "100%"}
{"SMILES": "O=C(Nc1c[nH]nc1C(=O)NC1CCNCC1)c1cc(F)cc(F)c1", "assay": "binding, competition with immobilised ligand", "setting": "1 µM", "remaining binding": "100%"}
{"SMILES": "O=C(c1ccc(Nc2ncc(Cl)c(-c3ccc(Cl)s3)n2)cc1)N1CCC(N2CCCC2)CC1", "assay": "binding, competition with immobilised ligand", "setting": "1 µM", "remaining binding": "100%"}
{"SMILES": "Cc1c(C(=O)O)cc(-c2ccc(C3CCNCC3)cc2)c2ccc(-c3ccc(C(F)(F)F)cc3)cc12", "assay": "binding, competition with immobilised ligand", "setting": "1 µM", "remaining binding": "88%"}
{"SMILES": "FC(F)(F)Oc1cccc(-c2cnc3ccc(-c4ccncc4)nn23)c1", "assay": "cell-free assay, competition with immobilised ligand", "setting": "5 µM", "remaining binding": "100%"}
{"SMILES": "N[C@@H]1CCN(c2nccc(-c3cnn4ncccc34)n2)C1", "assay": "binding", "setting": "1 µM", "remaining binding": "100%"}
{"SMILES": "Cn1nc(C(F)(F)F)cc1-c1cnc(N2CCc3cc(S(=O)(=O)Nc4c(F)cc(Cl)cc4F)cc(N4CCCC4=O)c32)nc1", "assay": "cell-free assay, competition with immobilised ligand", "setting": "1 µM", "remaining binding": "73%"}
{"SMILES": "C[C@H]1CCN(c2nccc(-c3cnn4ncccc34)n2)C1", "assay": "binding", "setting": "1 µM", "remaining binding": "100%"}
{"SMILES": "O=C(c1ccc(Nc2ncc(Cl)c(-c3cc4ccccc4s3)n2)cc1)N1CCC(N2CCCC2)CC1", "assay": "binding, competition with immobilised ligand", "setting": "1 µM", "remaining binding": "100%"}
